Mcl1-Bid inh = disrupts binding of human Mcl-1 to Bid peptide; TR-FRET Mcl-1/Bid-Dy647 peptide binding, 1536-well; inhibition, % at 21.7 µM; AID 1021; Q07820; 0.97% of 220,000 active;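 active means compounds that cut the binding signal by more than half at the single screening dose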;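 further: His-tagged Mcl-1 with europium anti-His antibody binding Bid BH3 peptide; 0% = Mcl-1 plus peptide wells and 100% = peptide-only wells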
Target sequence (Q07820 whole entry, looked up): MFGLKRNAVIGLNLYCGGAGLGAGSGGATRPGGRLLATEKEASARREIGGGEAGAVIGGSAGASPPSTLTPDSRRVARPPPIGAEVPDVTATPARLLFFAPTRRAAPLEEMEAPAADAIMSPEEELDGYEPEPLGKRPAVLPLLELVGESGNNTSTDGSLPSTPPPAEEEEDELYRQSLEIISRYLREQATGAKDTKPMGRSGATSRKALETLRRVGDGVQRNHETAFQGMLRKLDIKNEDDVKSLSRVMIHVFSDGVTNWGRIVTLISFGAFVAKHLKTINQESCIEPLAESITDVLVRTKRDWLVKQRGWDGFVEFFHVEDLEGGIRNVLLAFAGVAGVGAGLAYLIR
14-3-3 Bad inh = disrupts binding of bovine 14-3-3 zeta to phospho-Bad peptide; AID 781; inhibition, % at 21.7 µM; TR-FRET 14-3-3zeta/Dy647-pBad peptide displacement, 1 h; 0.71% of 220,000 active; P63103;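 active means inhibition above about 70%, limit read from the data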;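 further: 0% = full 14-3-3 plus peptide FRET controls and 100% = background without 14-3-3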
Target sequence (P63103 whole entry, looked up): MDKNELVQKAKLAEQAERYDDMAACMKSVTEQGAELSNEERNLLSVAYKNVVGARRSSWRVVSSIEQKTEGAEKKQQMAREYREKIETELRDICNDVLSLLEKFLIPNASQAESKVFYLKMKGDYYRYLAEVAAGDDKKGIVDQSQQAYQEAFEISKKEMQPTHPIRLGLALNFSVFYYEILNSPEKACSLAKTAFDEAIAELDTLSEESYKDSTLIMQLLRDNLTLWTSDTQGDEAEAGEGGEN
Biofilm kill mix = mixtures killing C. albicans biofilm. C. albicans biofilm persisters + clotrimazole, fluorescence viability; primary screen in compound mixtures of four per well. inhibition, % at 7.6 µM. 0.02% of 120,000 active;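 active means inhibition above 30.3% in the primary screen of four-compound pools, then above 30% when the compound was retested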;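 further: compounds exposed to preformed 24 h biofilms for 48 h; 0% = untreated biofilm control and 100% = clotrimazole plus chlorhexidine kill blank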
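Test system: C. albicans CAF4-2 wild-type biofilms; buffer or medium: RPMI/MOPS medium, pH 7.0; schedule: 24 h biofilm formation, then 48 h compound exposure, 37 °C; detection: Alamar Blue fluorescence; measure: percent inhibition of biofilm viability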
Mcl1-Noxa inh = disrupts binding of human Mcl-1 to Noxa peptide. Q07820. TR-FRET Mcl-1/Noxa peptide binding, 2 h. inhibition, % at 21.7 µM. 1.5% of 220,000 active;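 active means compounds that cut the protein-peptide binding signal by more than 50% relative to plate controls in a single-dose test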;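 further: His-tagged Mcl-1 with rhodamine Noxa BH3 peptide and terbium anti-His antibody; 0% = Mcl-1 plus Noxa peptide wells and 100% = peptide-only wells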
Hck Nef HTS = blocks Nef-activated human Hck kinase; inhibition, % at 20 µM; 0.68% of 220,000 active; Recombinant Hck-YEEI plus Nef, Z-Lyte FRET kinase assay; P08631;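 active means Hck-Nef kinase inhibition above about 50%, limit read from the data; inactive means inhibition below that limit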;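 further: 0% = DMSO with Hck plus Nef and 100% = Hck alone without Nef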
Bim-Mcl-1 = disrupts Bim peptide binding to human Mcl-1; Q07820; AID 1009; Bead-based flow cytometry, Bim peptide-Mcl-1 binding; inhibition, % at 10 µM; 0.1% of 190,000 active; in the data active means inhibition above about 40%;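 further: 0% = no compound tracer wells and 100% = peptide blocker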
Hck Nef conf = Hck-Nef kinase inhibition, confirmation; calls only at 10 µM; Recombinant Hck-YEEI:Nef, Z-Lyte FRET kinase assay; shares compounds with Hck Nef HTS; 28% of 1,300 active;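 active means average inhibition of at least 50%, with Z-scores no higher than 3 in both the phospho-tyrosine peptide and fluorescence counterscreens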
* = called active by the depositor; i = inactive; / = no result shown; + = active, no number; [ ] = another dose, or the depositor's remark. Shown are actives, neighbours in structure and some others; about 3.2% of the full set was active somewhere.

SMILES	Mcl1-Bid inh	14-3-3 Bad inh	Biofilm kill mix	Mcl1-Noxa inh	Hck Nef HTS	Bim-Mcl-1	Hck Nef conf
COc1ccccc1CN(Cc1nc2ccccc2c(=O)[nH]1)S(=O)(=O)c1ccc2ccccc2c1	-4	2	11	-17	110*	-2	i
NCCCCCC(=O)N/N=C/c1coc2ccccc2c1=O	-23	1	28	-16	84*	/	+
O=c1[nH]ncc(N/N=C\c2cccs2)c1Cl	-15	-16	5	11	59*	-1	+
CCc1ccc2c(c1)C(=O)C(=O)N2CC(=O)Nc1ccc(NC(=O)c2ccccn2)cc1	31	34	15	32	77*	0	+
Cc1ccc(-c2nc(N/N=C/c3ccccc3[N+](=O)[O-])c3ccccc3n2)cc1	-1	48	/	2	56*	-3	i
O=C(N=Nc1c(O)[nH]c2ccc(Br)cc12)c1cc(-c2cccc3ccccc23)n[nH]1	9	1	15	29	-1	0	/
O=C(O)c1ccc(-c2ccc(/C=C3\NC(=O)N(Cc4ccc(Cl)cc4)C3=O)o2)cc1Cl	6	13	30	56*	53*	2	i
COC(=O)CC1Sc2ccccc2NC1=O (stereo not drawn)	-25	-4	/	14	2	-3	/
O=C(CSc1nc(-c2ccc(F)cc2)nc2ccc(F)cc12)Nc1cccc(C(=O)O)c1	-16	-6	7	-11	40	5	/
Cc1cccn2c(=O)c3cc(C#N)c(=O)n(-c4c(C)n(C)n(-c5ccccc5)c4=O)c3nc12	-31	-4	/	8	10	0	/
O=C(NCc1cn(-c2ccccc2)nc1-c1ccccc1)c1cccc([N+](=O)[O-])c1	-10	-3	2	10	-1	-6	/
O=C(CCS(=O)(=O)c1ccc(Br)s1)Nc1ccccc1Br	-11	-7	2	1	25	-2	/
O=c1cc(CSc2nnc(-c3cccs3)n2Cc2ccccc2)nc2sc3ccccc3n12	-97	-14	/	59*	7	-1	/
CC(C)n1cnc2cc(NCc3ccco3)ccc21	-53	70*	/	52*	79*	0	i
O=[N+]([O-])c1ccc(-c2nn(-c3ccccc3)cc2/C=N/n2c(-c3ccncc3)n[nH]c2=S)cc1	-60	10	13	52*	54*	/	i
CC(=O)c1c(C)[nH]c(C(=O)CSc2nnc(-c3ccco3)n2Cc2ccccc2)c1C	8	1	/	21	0	-5	/
O=C(CCn1nc(-c2ccccc2)ccc1=O)N1CCN(c2ccccn2)CC1	2	7	/	-8	-5	0	/
CCOC(=O)c1ccc(NC(=O)COc2ccccc2OC)cc1	0	83*	/	3	1	-4	/
CC1(C)Cc2c(sc3c2c(N)nc(=S)n3Cc2ccc(Br)cc2)CO1	-40	-5	14	-62	17	/	/
CC(=O)c1sc2nc(CSc3nnnn3-c3ccccc3)[nH]c(=O)c2c1C	3	26	21	96*	53*	-1	+
CC(C)(C)c1cc(Br)c(O)c(N=Nc2ccc(S(=O)(=O)N3CCOCC3)cc2)c1	-20	-8	14	27	18	-1	/
N#CC1(c2ccccc2)CCCN1C(=O)c1ccccc1Br (stereo not drawn)	-20	-1	/	1	2	0	/
CNc1sc(C(=O)c2ccc(F)cc2)c(N)c1-c1nc2ccccc2s1	-51	10	/	92*	-16	-1	/
Cc1oncc1C(=O)NC(C)C	-3	8	/	-8	1	4	/
O=C(Nc1ccc([N+](=O)[O-])cc1)c1cc2ccccc2nc1Cl	-8	9	9	21	29	/	/
SMILES	Mcl1-Bid inh	14-3-3 Bad inh	Biofilm kill mix	Mcl1-Noxa inh	Hck Nef HTS	Bim-Mcl-1	Hck Nef conf
C/C(=C/CCC(C)[C@H]1CC[C@@]2(C)C3=C(CC[C@]12C)[C@@]1(C)CCC(=O)C(C)(C)[C@@H]1CC3)C(=O)O (stereo partly drawn)	-32	-2	8	9	100*	0	+
Cc1ccc(C)c(NC(=O)c2cnn3ccccc23)c1	-22	10	/	-11	67*	2	+
Cn1c(COc2ccc(Br)cc2)nnc1SC1CCc2ccccc2C1=O (stereo not drawn)	7	4	10	9	51*	-3	i
O=[N+]([O-])c1cc(/C=N/OCc2c(Cl)cccc2Cl)ccc1N1CCOCC1	-25	-13	/	3	1	-1	/
O=[N+]([O-])c1ccc(Cl)cc1N1CCCCC1	-16	0	6	2	18	0	/
O=C(O)CCn1cc(C(=O)O)c(-c2ccccc2)n1	-14	4	6	-18	-8	/	/
CCC/C=N/NC(=O)c1cccc(Br)c1	-19	-6	11	6	119*	0	i
O=C(CSc1nnc(-c2ccncc2)n1-c1ccc(F)cc1)NC(=O)NCc1ccco1	0	-1	/	63*	0	-4	/
O=S1(=O)CC(O)C(N(CCO)C(=S)Nc2ccccc2)C1 (stereo not drawn)	-76	1	22	5	18	/	/
O=C(N/N=C\c1coc2ccccc2c1=O)c1ccco1	-2	-3	10	2	83*	/	+
CC/C(=C/c1sc2ccc(C)cc2[n+]1CCCS(=O)(=O)[O-])SC	-20	-2	32	-3	27	0	/
CC(=O)n1cc(Nc2ccc([N+](=O)[O-])cc2)c2ccccc21	20	19	13	65*	108*	0	i
C=CCn1c(C)cc(C(=O)Cn2ncc(Cl)c(Cl)c2=O)c1C	-76	-18	10	86*	53*	-5	i
CCOC(=O)n1c(O)c(N=NC(N)=S)c2cc(C)ccc21	-155	-12	18	-45	3	/	/
CCOC(=O)N1CCN(S(=O)(=O)c2cccc3nonc23)CC1	-15	-10	/	12	-4	2	/
CCCCNC(=O)c1cc2c(=O)n3cccc(C)c3nc2n(Cc2ccncc2)c1=N	-7	-4	/	-1	67*	1	i
O=C1Nc2ccccc2C1=Nc1ccc(S(=O)(=O)Nc2nccs2)cc1	-53	1	12	20	67*	/	/
O=C(O)CSc1cc(C(=O)c2ccccc2O)cn2c(=O)c3c(-c4ccccc4)csc3nc12	-33	7	18	86*	61*	0	+
O=C1CSC(c2ccc(Cl)cc2)N1c1cccnc1 (stereo not drawn)	-10	-5	14	13	8	/	/
O=C(Nc1ccc(Br)c2ccccc12)c1ccc2ccccc2c1O	-7	-1	0	20	9	/	/
CC(=O)NCCC1CCN(c2nc3nonc3nc2N(C)Cc2ccccc2)CC1	-10	-11	21	9	-1	-1	/
Cc1cccc(NC(=O)CN2C(=O)N/C(=C/c3ccc(-c4cccc(C(=O)O)c4C)o3)C2=O)c1	-42	-11	9	8	21	0	/
Cc1cccc(C)c1NC(=O)CN1C(=O)S/C(=C\c2cccn2-c2cccc(C(=O)O)c2)C1=O	-34	1	/	-2	15	0	/

Screens (PubChem)
